# Data as given in ChEMBL document CHEMBL3758114, “Design, synthesis and biological evaluation of N-phenylquinazolin-4-amine hybrids as dual inhibitors of VEGFR-2 and HDAC” (Eur J Med Chem, 2016).
# How the values were obtained:
# [1] = system: MCF7; experiment: Antiproliferative activity against human MCF7 cells after 48 hrs by MTT assay; format: functional, cell-based; settings: MCF7, 48 h
# [2] = target: Histone deacetylase; experiment: Inhibition of HDAC in human HeLa cell nuclear extracts preincubated for 15 mins followed by addition of Fluor de Lys as substrate for 1 hr by fluorometric assay; format: cell-based
# [3] = target: Vascular endothelial growth factor receptor 2 (Homo sapiens, UniProt P35968); experiment: Inhibition of VEGFR2 (unknown origin) preincubated for 5 mins followed by addition of ATP/gastrin precursor(Tyr87) biotinylated peptide cocktail incubated for 30 mins by ELISA
# Outline: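 The kit enzyme, 100 ng VEGFR-2 in reaction cocktail, was preincubated with compound dilutions for 5 min at room temperature. The 30 min reaction ran at room temperature and was stopped with EDTA (50 mM, pH 8). Biotinylated peptide was captured on streptavidin wells for 60 min. Phospho-Tyr was detected with anti-pTyr-100 mAb, then HRP anti-mouse IgG, then TMB, read at 450 nm.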
# [4] = target: Histone deacetylase 2 (Homo sapiens, UniProt Q92769); experiment: Inhibition of HDAC2 (unknown origin) preincubated for 15 mins followed by addition of Fluor de Lys as substrate for 1 hr by fluorometric assay
# Outline: (§1)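 Each isolated HDAC isoform was incubated with compound at a range of concentrations for 15 min at room temperature. The reaction was then started with Fluor de Lys substrate and run for 1 h at room temperature. Developer was added to stop it. Fluorescence was read at excitation 355 nm and emission 460 nm. The assay was run three independent times.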
# [5] = target: Histone deacetylase 1 (Homo sapiens, UniProt Q13547); experiment: Inhibition of HDAC1 (unknown origin) preincubated for 15 mins followed by addition of Fluor de Lys as substrate for 1 hr by fluorometric assay; outline: as §1
# [6] = target: T1, Protein deacetylase HDAC6 (Homo sapiens, UniProt Q9UBN7); experiment: Inhibition of HDAC6 (unknown origin) preincubated for 15 mins followed by addition of Fluor de Lys as substrate for 1 hr by fluorometric assay; outline: as §1
# T1 sequence (Q9UBN7 whole entry): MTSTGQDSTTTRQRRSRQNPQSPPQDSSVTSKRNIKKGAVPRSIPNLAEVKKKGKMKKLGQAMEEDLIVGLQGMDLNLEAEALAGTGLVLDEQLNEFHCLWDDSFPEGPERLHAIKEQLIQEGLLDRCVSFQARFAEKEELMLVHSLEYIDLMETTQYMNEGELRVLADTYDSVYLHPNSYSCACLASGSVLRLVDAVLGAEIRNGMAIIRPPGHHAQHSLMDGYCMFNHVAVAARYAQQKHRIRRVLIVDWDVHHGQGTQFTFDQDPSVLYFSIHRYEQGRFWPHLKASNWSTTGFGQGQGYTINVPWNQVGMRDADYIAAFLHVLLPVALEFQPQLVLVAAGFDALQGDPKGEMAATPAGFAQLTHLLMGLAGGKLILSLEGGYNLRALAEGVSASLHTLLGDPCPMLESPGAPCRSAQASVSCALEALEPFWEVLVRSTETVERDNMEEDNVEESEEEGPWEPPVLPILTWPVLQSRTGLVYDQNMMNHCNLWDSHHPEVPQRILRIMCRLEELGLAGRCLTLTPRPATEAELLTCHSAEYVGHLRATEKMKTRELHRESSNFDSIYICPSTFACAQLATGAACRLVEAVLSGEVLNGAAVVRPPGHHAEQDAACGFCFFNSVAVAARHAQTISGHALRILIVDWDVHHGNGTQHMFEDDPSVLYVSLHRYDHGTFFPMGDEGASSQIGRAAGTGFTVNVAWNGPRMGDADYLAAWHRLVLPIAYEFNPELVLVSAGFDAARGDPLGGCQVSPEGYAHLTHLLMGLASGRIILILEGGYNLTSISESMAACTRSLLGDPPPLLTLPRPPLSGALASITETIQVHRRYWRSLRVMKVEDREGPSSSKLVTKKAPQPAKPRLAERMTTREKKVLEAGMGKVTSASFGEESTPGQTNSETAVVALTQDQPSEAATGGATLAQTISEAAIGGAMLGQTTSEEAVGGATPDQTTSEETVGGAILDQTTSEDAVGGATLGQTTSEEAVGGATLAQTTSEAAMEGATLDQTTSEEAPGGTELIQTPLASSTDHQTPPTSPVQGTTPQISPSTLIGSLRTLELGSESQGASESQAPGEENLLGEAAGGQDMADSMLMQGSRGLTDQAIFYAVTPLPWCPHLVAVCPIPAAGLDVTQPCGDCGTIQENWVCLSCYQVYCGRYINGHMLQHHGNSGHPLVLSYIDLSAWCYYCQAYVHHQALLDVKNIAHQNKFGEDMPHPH
# [7] = target: T2, Histone deacetylase 8 (Homo sapiens, UniProt Q9BY41); experiment: Inhibition of HDAC8 (unknown origin) preincubated for 15 mins followed by addition of Fluor de Lys as substrate for 1 hr by fluorometric assay; outline: as §1
# T2 sequence (Q9BY41 whole entry): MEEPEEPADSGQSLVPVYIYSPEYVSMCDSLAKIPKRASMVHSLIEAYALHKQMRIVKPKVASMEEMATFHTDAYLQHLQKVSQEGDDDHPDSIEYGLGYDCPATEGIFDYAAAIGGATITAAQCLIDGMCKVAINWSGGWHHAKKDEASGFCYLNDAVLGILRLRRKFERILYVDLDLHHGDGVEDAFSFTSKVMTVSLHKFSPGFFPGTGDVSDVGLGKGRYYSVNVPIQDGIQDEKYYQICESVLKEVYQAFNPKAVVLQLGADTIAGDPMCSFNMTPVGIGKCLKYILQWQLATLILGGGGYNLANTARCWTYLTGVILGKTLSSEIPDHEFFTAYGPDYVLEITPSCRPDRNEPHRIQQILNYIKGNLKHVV
# Chain of Vascular endothelial growth factor receptor 2 (P35968 whole entry): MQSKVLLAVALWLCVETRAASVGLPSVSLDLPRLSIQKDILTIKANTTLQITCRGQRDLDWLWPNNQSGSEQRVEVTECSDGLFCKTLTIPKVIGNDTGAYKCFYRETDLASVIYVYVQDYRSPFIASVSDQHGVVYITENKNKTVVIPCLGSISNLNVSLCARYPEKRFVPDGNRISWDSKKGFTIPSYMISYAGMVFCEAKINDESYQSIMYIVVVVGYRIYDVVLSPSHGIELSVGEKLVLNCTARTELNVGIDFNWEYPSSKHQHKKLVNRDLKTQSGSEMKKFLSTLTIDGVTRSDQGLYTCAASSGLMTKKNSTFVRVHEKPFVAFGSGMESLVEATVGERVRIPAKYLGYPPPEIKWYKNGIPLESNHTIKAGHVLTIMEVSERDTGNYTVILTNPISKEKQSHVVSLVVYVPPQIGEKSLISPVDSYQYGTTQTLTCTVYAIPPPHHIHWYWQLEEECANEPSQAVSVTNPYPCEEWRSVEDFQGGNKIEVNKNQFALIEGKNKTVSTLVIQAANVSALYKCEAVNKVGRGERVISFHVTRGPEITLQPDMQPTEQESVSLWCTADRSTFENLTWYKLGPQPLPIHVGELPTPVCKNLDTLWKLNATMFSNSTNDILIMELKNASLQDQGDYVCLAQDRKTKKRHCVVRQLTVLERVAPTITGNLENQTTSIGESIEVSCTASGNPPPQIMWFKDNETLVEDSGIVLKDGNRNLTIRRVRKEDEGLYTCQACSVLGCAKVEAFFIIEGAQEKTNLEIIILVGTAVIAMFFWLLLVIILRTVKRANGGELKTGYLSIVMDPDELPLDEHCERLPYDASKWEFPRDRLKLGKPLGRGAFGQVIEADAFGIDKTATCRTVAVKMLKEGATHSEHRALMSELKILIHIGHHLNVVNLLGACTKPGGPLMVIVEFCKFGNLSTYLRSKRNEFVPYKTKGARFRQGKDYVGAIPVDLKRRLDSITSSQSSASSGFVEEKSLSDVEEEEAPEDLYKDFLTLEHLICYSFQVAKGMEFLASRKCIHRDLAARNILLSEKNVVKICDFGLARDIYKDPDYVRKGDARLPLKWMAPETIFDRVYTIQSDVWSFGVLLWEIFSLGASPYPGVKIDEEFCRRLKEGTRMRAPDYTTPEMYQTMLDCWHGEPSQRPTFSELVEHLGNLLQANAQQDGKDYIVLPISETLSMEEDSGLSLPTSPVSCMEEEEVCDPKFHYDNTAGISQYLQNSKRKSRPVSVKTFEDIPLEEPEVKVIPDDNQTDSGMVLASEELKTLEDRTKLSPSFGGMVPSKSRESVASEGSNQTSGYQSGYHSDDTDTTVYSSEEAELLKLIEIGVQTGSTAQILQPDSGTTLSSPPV
# Chain of Histone deacetylase 2 (Q92769 whole entry, canonical isoform): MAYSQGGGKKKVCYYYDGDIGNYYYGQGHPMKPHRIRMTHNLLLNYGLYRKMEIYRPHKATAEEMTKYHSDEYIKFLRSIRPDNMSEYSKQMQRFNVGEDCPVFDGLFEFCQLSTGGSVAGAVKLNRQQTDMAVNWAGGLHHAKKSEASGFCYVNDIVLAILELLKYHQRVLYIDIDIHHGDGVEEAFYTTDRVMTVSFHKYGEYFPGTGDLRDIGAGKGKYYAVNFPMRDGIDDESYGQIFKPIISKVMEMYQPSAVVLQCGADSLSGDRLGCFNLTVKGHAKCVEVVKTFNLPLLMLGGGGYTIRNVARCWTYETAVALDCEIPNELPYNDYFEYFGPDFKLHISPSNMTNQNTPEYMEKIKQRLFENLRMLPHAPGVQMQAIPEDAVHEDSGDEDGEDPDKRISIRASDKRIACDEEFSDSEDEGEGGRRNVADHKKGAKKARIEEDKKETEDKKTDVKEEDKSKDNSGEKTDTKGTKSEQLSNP
# Chain of Histone deacetylase 1 (Q13547 whole entry): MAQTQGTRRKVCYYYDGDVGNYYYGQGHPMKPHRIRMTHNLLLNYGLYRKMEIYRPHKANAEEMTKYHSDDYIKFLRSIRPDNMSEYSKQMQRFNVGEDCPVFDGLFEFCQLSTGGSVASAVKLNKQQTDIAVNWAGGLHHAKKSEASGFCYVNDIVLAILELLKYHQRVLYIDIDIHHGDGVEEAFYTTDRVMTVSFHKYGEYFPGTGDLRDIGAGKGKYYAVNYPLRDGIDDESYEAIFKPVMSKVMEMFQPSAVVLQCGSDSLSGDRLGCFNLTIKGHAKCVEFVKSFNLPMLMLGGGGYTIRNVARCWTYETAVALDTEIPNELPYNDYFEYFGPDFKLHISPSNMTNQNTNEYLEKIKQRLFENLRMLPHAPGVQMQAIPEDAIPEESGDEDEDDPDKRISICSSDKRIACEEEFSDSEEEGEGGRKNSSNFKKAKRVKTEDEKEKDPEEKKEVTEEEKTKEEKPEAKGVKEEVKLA
SMILES,IC50 [1] [µM],IC50 [2] [µM],IC50 [3] [µM],IC50 [4] [µM],IC50 [5] [µM],IC50 [6] [µM],IC50 [7] [µM]
COc1cc2ncnc(Nc3ccccc3Br)c2cc1OCCCCCC(=O)NO,17,0.031,> 10,–,–,–,–
COc1cc2ncnc(Nc3ccccc3F)c2cc1OCCCCC(=O)NO,> 100,0.554,0.84,–,–,–,–
COc1cc2ncnc(Nc3ccc(F)cc3)c2cc1OCCCCC(=O)NO,74,0.139,0.455,–,–,–,–
COc1cc2ncnc(Nc3ccccc3F)c2cc1OCCCCCC(=O)NO,84,0.145,0.918,–,–,–,–
COc1cc2ncnc(Nc3ccccc3Cl)c2cc1OCCCCCC(=O)NO,15,0.029,0.685,–,–,–,–
COc1cc2ncnc(Nc3ccc(Cl)cc3)c2cc1OCCCCCC(=O)NO,4,0.011,0.313,–,–,–,–
COc1cc2ncnc(Nc3ccccc3Cl)c2cc1OCCCC(=O)NO,> 100,1.255,0.857,–,–,–,–
COc1cc2ncnc(Nc3ccccc3Cl)c2cc1OCCCCCCC(=O)NO,7.8,0.018,0.364,–,–,–,–
COc1cc2ncnc(Nc3ccccc3F)c2cc1OCCCCCCC(=O)NO,15,0.032,0.754,–,–,–,–
COc1cc2ncnc(Nc3ccccc3Br)c2cc1OCCCC(=O)NO,–,0.84,–,–,–,–,–
COc1cc2ncnc(Nc3ccc(F)cc3)c2cc1OCCCCCC(=O)NO,18,0.029,0.524,–,–,–,–
COc1cc2ncnc(Nc3ccccc3Br)c2cc1OCCCCCCC(=O)NO,2.6,0.0088,> 10,–,–,–,–
COc1cc2ncnc(Nc3ccc(F)cc3)c2cc1OCCCC(=O)NO,> 100,1.34,0.376,–,–,–,–
COc1cc2ncnc(Nc3ccccc3Cl)c2cc1OCCCCC(=O)NO,78,0.128,0.832,–,–,–,–
COc1cc2ncnc(Nc3ccccc3Br)c2cc1OCCCCC(=O)NO,33,0.074,> 10,–,–,–,–
COc1cc2ncnc(Nc3ccccc3F)c2cc1OCCCC(=O)NO,> 100,0.673,0.865,–,–,–,–
O=C(CCCCCCC(=O)Nc1ccccc1)NO [VORINOSTAT],–,–,> 10,–,–,–,–

# The remaining compounds from weak to strong by IC50 [3], led by results:
IC50 [1] [µM],IC50 [2] [µM],IC50 [3] [µM],IC50 [4] [µM],IC50 [5] [µM],IC50 [6] [µM],IC50 [7] [µM],SMILES
2.4,0.0085,0.27,–,–,–,–,COc1cc2ncnc(Nc3ccc(F)cc3)c2cc1OCCCCCCC(=O)NO
61,0.132,0.22,–,–,–,–,COc1cc2ncnc(Nc3ccc(Cl)cc3)c2cc1OCCCCC(=O)NO
1.7,0.0032,0.215,–,–,–,–,COc1cc2ncnc(Nc3ccc(Cl)cc3)c2cc1OCCCCCCC(=O)NO
85,0.698,0.182,–,–,–,–,COc1cc2ncnc(Nc3ccc(Cl)cc3)c2cc1OCCCC(=O)NO
3.5,0.012,0.153,–,–,–,–,COc1cc2ncnc(Nc3ccc(Br)cc3)c2cc1OCCCCCC(=O)NO
52,0.545,0.098,–,–,–,–,COc1cc2ncnc(Nc3ccc(Br)cc3)c2cc1OCCCC(=O)NO
0.85,0.0022,0.074,0.0033,0.0018,0.0164,0.0046,COc1cc2ncnc(Nc3ccc(Br)cc3)c2cc1OCCCCCCC(=O)NO
36,0.068,0.059,–,–,–,–,COc1cc2ncnc(Nc3ccc(Br)cc3)c2cc1OCCCCC(=O)NO
